The values that follow come from publication PMC3818380 (Archives of biochemistry and biophysics, 2013).

The assay has as its target interphotoreceptor retinoid-binding protein (IRBP) (Bos taurus, UniProt P12661). The assay is described as follows: Surface plasmon resonance. More on the design: species or system bovine. The note with it: for Stoichiometry (No. of sites): SPR, 25°C, n=3, ligand:IRBP binding stoichiometry; for kon: pH 7.4, read-out: ka, association rate constant; for koff: pH 7.4, read-out: kd, dissociation rate constant. A digest of the protocol: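 IRBP purified by chromatography from dark-adapted bovine retinas and amine-coupled at 10 µg/mL in 10 mM sodium acetate pH 4.5 to 10–12 kRU, with an unmodified reference channel. Running buffer 10 mM PBS pH 7.4, 0.01% Tween-20, 3% DMSO; for fatty acids, HEPES pH 7.4, 0.01% Tween-20, 3% ethanol. Seven two-fold FastStep injections, typically 0.01–15 µM, in triplicate at 25°C. Data double-referenced and globally fitted.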
For orientation: SPR reads the build-up and loss of mass on a sensor chip optically.

Chain of interphotoreceptor retinoid-binding protein (IRBP) (P12661 23-1286): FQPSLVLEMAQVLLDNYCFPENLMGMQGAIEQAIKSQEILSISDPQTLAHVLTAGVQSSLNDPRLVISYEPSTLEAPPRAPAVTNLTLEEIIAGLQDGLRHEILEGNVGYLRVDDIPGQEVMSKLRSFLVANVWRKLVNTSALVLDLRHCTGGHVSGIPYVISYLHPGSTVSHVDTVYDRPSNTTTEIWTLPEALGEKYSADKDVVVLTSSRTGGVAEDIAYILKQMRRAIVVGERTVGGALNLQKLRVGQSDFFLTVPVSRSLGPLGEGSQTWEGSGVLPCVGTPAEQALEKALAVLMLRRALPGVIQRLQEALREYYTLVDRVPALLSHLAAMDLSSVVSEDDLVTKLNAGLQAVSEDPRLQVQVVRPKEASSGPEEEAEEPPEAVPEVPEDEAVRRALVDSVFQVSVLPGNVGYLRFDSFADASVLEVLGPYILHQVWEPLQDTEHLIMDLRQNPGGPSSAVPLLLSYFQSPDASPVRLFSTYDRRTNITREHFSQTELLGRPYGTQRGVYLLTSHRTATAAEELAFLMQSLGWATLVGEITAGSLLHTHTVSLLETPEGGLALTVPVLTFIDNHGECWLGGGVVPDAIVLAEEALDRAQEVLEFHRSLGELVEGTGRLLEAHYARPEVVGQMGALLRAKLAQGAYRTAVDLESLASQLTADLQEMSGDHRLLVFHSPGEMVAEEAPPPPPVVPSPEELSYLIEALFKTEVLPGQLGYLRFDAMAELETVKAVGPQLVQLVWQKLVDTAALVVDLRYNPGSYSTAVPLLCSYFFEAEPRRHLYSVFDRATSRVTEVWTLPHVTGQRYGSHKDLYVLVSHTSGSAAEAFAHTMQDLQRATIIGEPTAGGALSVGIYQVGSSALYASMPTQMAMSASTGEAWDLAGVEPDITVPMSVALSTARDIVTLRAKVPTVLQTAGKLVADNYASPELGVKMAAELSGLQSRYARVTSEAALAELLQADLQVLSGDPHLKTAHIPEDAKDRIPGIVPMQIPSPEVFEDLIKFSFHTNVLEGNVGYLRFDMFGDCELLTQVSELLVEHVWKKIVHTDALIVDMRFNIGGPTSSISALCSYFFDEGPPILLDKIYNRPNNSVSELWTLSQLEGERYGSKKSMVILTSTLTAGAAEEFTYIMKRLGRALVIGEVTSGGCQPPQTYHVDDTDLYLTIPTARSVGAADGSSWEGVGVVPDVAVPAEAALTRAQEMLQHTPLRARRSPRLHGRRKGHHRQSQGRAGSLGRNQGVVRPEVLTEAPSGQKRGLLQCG

For orientation: Kd means the free concentration of one partner at which half of the binding sites on the other are occupied at equilibrium, for simple one-to-one binding. Turning to `CCCCCCCCCCCCCCCCCCCC(=O)O` [Arachidic acid], the Kd stood at 10.2 ± 0.7 µM, the “Stoichiometry (No. of sites)” value was 3.7, the kon is 280000 ± 1e+09 M⁻¹ s⁻¹ and the koff was 2.8 ± 0.1 s⁻¹.
With `CC1=C(/C=C/C(C)=C/C=C/C(C)=C/CO)C(C)(C)CCC1` [all-trans-retinol], the “Stoichiometry (No. of sites)” value was determined as 3.5.
As for `CC1=C[C@H](O)CC(C)(C)[C@H]1/C=C/C(C)=C/C=C/C(C)=C/C=C/C=C(C)/C=C/C=C(C)/C=C/C1=C(C)C[C@@H](O)CC1(C)C` [Lutein], the Kd was found to be 1.06 ± 0.2 µM, the “Stoichiometry (No. of sites)” value is 3.4, the kon came to 49000 ± 9e+07 M⁻¹ s⁻¹ and the koff was determined as 0.05 ± 0.4 s⁻¹.
Consider `CCCCC/C=C\C/C=C\CCCCCCCC(=O)O` [Linoleic acid], for which binding was characterised by a dissociation constant (Kd) of 11 ± 0.2 µM, the “Stoichiometry (No. of sites)” value came out at 3.7, the kon is 23000 ± 4e+07 M⁻¹ s⁻¹ and the koff was determined as 0.26 ± 0.4 s⁻¹.
For the compound `CCCCCCCC/C=C\CCCCCCCC(=O)O` [Oleic acid], the Kd came to 7.3 ± 0.7 µM, the “Stoichiometry (No. of sites)” value is reported as 3.6, the kon is 150000 ± 2e+09 M⁻¹ s⁻¹ and the koff stood at 1.1 ± 0.3 s⁻¹.
For the compound `CCCCC/C=C\C/C=C\C/C=C\C/C=C\CCCC(=O)O` [Arachidonic acid], the Kd was found to be 10 ± 0.1 µM, the “Stoichiometry (No. of sites)” value came to 3.8, the kon amounted to 24000 ± 3e+07 M⁻¹ s⁻¹ and the koff was 0.24 ± 0.3 s⁻¹.
In the case of `CC/C=C\C/C=C\C/C=C\C/C=C\C/C=C\C/C=C\CCC(=O)O` [Docosahexaenoic acid (DHA), Docosahexaenoic acid], the Kd was determined as 10 ± 0.1 µM, the “Stoichiometry (No. of sites)” value is listed as 3.4, the kon was determined as 20000 ± 2e+07 M⁻¹ s⁻¹ and the koff amounted to 0.2 ± 0.2 s⁻¹.
Take `CC1=C(/C=C/C(C)=C/C=C/C(C)=C/C=C/C=C(C)/C=C/C=C(C)/C=C/C2=C(C)C[C@@H](O)CC2(C)C)C(C)(C)C[C@H](O)C1` [Zeaxanthin]: binding was characterised by a dissociation constant (Kd) of 1.64 ± 0.5 µM, the “Stoichiometry (No. of sites)” value is 3.3, the kon is 33000 ± 1e+07 M⁻¹ s⁻¹ and the koff is 0.05 ± 0.5 s⁻¹.
As for `CCCCCCCCCCCCCCCC(=O)O` [Palmitic acid], the affinity, expressed as Kd, was 11.1 ± 0.7 µM; the “Stoichiometry (No. of sites)” value is listed as 3.7; the kon turned out to be 360000 ± 2e+09 M⁻¹ s⁻¹; the koff worked out at 0.4 ± 0.1 s⁻¹.
Take `CC/C=C\C/C=C\C/C=C\C/C=C\C/C=C\CCCC(=O)O` [Eicosapentaenoic acid (EPA), Eicosapentaenoic acid]: the dissociation constant Kd was found to be 9.4 ± 0.7 µM, the “Stoichiometry (No. of sites)” value is listed as 3.4, the kon was 30000 ± 2e+07 M⁻¹ s⁻¹ and the koff is 0.28 ± 0.4 s⁻¹.
In the same order, the values of `CC1=C(/C=C/C(C)=C/C=C/C(C)=C/C=C/C=C(C)/C=C/C=C(C)/C=C/C2=C(C)CCCC2(C)C)C(C)(C)CCC1` [β-carotene] are 0.92 ± 0.1 µM, 3.1, 122000 ± 2e+09 M⁻¹ s⁻¹ and 0.11 ± 0.8 s⁻¹.
With `CC1=C(/C=C/C(C)=C/C=C/C(C)=C/C=C/C=C(C)/C=C/C=C(C)/C=C/C2=C(C)C(=O)[C@@H](O)CC2(C)C)C(C)(C)C[C@H](O)C1=O` [Astaxanthin], binding was characterised by a dissociation constant (Kd) of 1.64 ± 0.06 µM, the “Stoichiometry (No. of sites)” value is recorded as 3.4, the kon came out at 26800 ± 9e+07 M⁻¹ s⁻¹ and the koff was 0.04 ± 0.5 s⁻¹.
Consider meso-zeaxanthin, for which the “Stoichiometry (No. of sites)” value is recorded as 3.2.
Turning to `CC1=C(/C=C/C(C)=C/C=C/C(C)=C/C(=O)O)C(C)(C)CCC1` [all -trans -retinoic acid], the dissociation constant (Kd) came out at 3.5 ± 0.1 µM, the “Stoichiometry (No. of sites)” value turned out to be 3.4, the kon was determined as 40000 ± 1e+07 M⁻¹ s⁻¹ and the koff is 0.14 ± 0.2 s⁻¹.
For the compound `CC1=C(/C=C/C(C)=C/C=C/C(C)=C/C=O)C(C)(C)CCC1` [all-trans-retinal], the “Stoichiometry (No. of sites)” value was determined as 3.2.
Consider `CCCCCCCCCCCCCCCCCC(=O)O` [Stearic acid], for which binding was characterised by a dissociation constant (Kd) of 7.03 ± 0.1 µM, the “Stoichiometry (No. of sites)” value is recorded as 3.7, the kon is 32000 ± 4e+07 M⁻¹ s⁻¹ and the koff was 0.23 ± 0.6 s⁻¹.
For the compound `CC1=C(/C=C/C(C)=C/C=C/C(C)=C/C=O)C(C)(C)CCC1` [11-cis-retinal], the “Stoichiometry (No. of sites)” value was determined as 3.1.
